Measurements published in ChEMBL document CHEMBL1287763, “Antiangiogenic properties of substituted (Z)-(±)-2-(N-benzylindol-3-ylmethylene)quinuclidin-3-ol/one analogs and their derivatives” (Bioorg Med Chem Lett, 2010).
Active and inactive are the calls of the source. The rule behind the calls is not given here.

Tests used:
HUVEC [1] = experiment: Antiangiogenic activity against HUVEC assessed as inhibition of cell migration at 25 uM after 20 hrs by scratch assay; type: functional, cell-based; conditions: Homo sapiens
Procedure, shortened: (§1)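 Confluent HUVEC monolayers were scratched with a pipette tip and washed twice with PBS. Compound was added in HUVEC medium, and cells were incubated at 37°C for 20 h. Images were taken at 0 h (right after compound addition) and at 20 h. Migration was compared with cells not given compound.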

HUVEC [2] = experiment: Cytotoxicity against HUVEC assessed as cell viability at 10 uM after 6 hrs by crystal violet staining; type: cell-based; conditions: human
HUVEC [3] = experiment: Antiangiogenic activity against HUVEC assessed as inhibition of cell migration at 10 uM after 20 hrs by scratch assay; type: functional, cell-based; conditions: Homo sapiens; procedure, shortened: as §1
HUVEC [4] = experiment: Inhibition of ECTO-NOX in HUVEC assessed as reduction of WST-1 at 10 uM […]; type: cell-based; conditions: Homo sapiens
Procedure, shortened: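 HUVECs were grown for 24 h after seeding, then treated for 20 h in duplicate with analog (0.5, 1, 5, 10 µM) or DMSO solvent. WST-1 reduction was then measured following the kit protocol, read as optical density at 450 nm.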

HUVEC [5] = experiment: Antiangiogenic activity against HUVEC assessed as inhibition of p70S6K1 phosphorylation at T389; type: functional, cell-based; conditions: Homo sapiens

SMILES	Activity (HUVEC [1])	Activity (HUVEC [2])	Activity (HUVEC [3])	ECTO-NOX inhibition (active/not active) (HUVEC [4])	inhibition (HUVEC [5])
OC1/C(=C/c2cn(Cc3cccc(F)c3)c3ccc(Br)cc23)N2CCC1CC2 (centres undefined)	Active	Non-toxic	Active	–	–
Cc1ccc(S(=O)(=O)n2cc(/C=C3/C(O)C4CCN3CC4)c3ccccc32)cc1 (centres undefined)	–	–	–	inactive	–
Cc1cccc(Cn2cc(/C=C3/C(O)C4CCN3CC4)c3cc(C)ccc32)c1 (centres undefined)	Active	Non-toxic	Active	inactive	–
O=[N+]([O-])c1ccc2c(c1)c(/C=C1/C(O)C3CCN1CC3)cn2Cc1ccccc1 (centres undefined)	Active	Non-toxic	Active	–	–
NC(=O)N/N=C1/C(=C/c2cn(S(=O)(=O)c3ccccc3)c3ccccc23)N2CCC1CC2	Active	–	Active	inactive	–
OC1/C(=C/c2cn(Cc3cccc(F)c3)c3ccccc23)N2CCC1CC2 (centres undefined)	Active	Non-toxic	Active	inactive	–
O=C(Nc1ccccc1)OC1/C(=C/c2cn(S(=O)(=O)c3ccccc3)c3ccccc23)N2CCC1CC2 (centres undefined)	Active	–	Active	–	–
OC1/C(=C/c2cn(Cc3ccccc3)c3ccc(Br)cc23)N2CCC1CC2 (centres undefined)	Active	Non-toxic	Active	inactive	–
O=S(=O)(c1ccccc1)n1cc(/C=C2/C(=N/O)C3CCN2CC3)c2ccccc21	Active	Non-toxic	Active	Active	Active
